The source of these data is PMC6022754 (Bioorganic & medicinal chemistry letters, 2017).

Series [1] is described as follows: BJ cell cytotoxicity counter screen. In kind it is cell-based. Particulars: human, BJ cells (normal human foreskin fibroblast cell line). On the technique in general: Counterscreens check selectivity or assay interference.
In series [2] the test system is HT29 colorectal carcinoma cell line. Briefly: quantitative high-throughput screening, HT29 cell growth inhibition. In kind it is cell-based. Particulars: HT29 cells, vs SSA (1).
Series [3] has as its system PC3 prostate cancer cell line. The series is described as follows: quantitative high-throughput screening, PC3 cell growth inhibition. In kind it is cell-based. Particulars: PC3 cells, vs SSA (1).
For series [4], the system named is MDA-MB-231 breast cancer cell line. Briefly: quantitative high-throughput screening, MDA-MB-231 cell growth inhibition. In kind it is cell-based. Particulars: MDA-MB-231 cells, vs SSA (1).
Series [5] can be described thus: computed physicochemical properties. The conditions noted are these: LipE = pCC50 (HT29) – logD (at pH 7.4). The method, boiled down: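 Lipophilic efficiency: CC50 taken from whole-cell HT29 growth-inhibition screening, not an enzymatic target-based assay. The value is converted to pCC50, and logD at pH 7.4 is subtracted from it.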
Series [6] deals with human colon tumor xenograft. The conditions noted are these: human colon tumor xenograft model; cited from earlier work. (In general: In xenograft studies the graft and the host belong to different species.)

SMILES strings stand for the structures.

Usually EC50 stands for the midpoint of the concentration-response curve. The low end stands for an effect from little substance, the high end for a need for much substance. With `COc1cc(/C=C2/C(C)=C(CC(=O)N3CCN(c4ccncc4)CC3)c3cc(F)ccc32)cc(OC)c1OC` [Compound 59], the EC50 in series [1] is more than 7.57 µM.

As for `CSc1ccc(/C=C2/C(C)=C(CC(=O)NCc3ccccc3)c3cc(F)ccc32)cc1` [Compound 72], the “reduction of activity compared to lead compound 1, HT29” value in series [2] worked out at 4 fold. The “reduction of activity compared to lead compound 1, PC3” value in series [3] amounted to 4 fold. The “reduction of activity compared to lead compound 1, MDA-MB-231” value in series [4] is 1.5 fold. `CCN(CC)CCCNC(=O)CC1=C(C)/C(=C/c2ccc(SC)cc2)c2ccc(F)cc21` [Compound 4] returned an EC50 in series [1] of more than 7.57 µM. As to `CSc1ccc(/C=C2/C(C)=C(CC(=O)N3CCCN(C)CC3)c3cc(F)ccc32)cc1` [Compound 50], the 50% effective concentration (EC50) in series [1] was more than 7.57 µM. `CC1=C(CC(=O)N(C)CCN(C)C)c2cc(F)ccc2/C1=C\c1nc2ccccc2s1` [Compound 35] had an EC50 in series [1] of more than 7.57 µM.

In series [1], `CSc1ccc(/C=C2/C(C)=C(CC(=O)N(C)CCN(C)C)c3cc(F)ccc32)cc1` [Compound 5] gave a concentration giving a half-maximal response (EC50) of more than 7.57 µM. The same measure, in the same setting: next, `COc1cc(/C=C2/C(C)=C(CC(=O)N(C)CCN(C)C(=O)[C@@H](N)C(C)C)c3cc(F)ccc32)cc(OC)c1OC` [Compound 89]: more than 7.57 µM; `CC1=C(CC(=O)N2CCN(c3ccncc3)CC2)c2cc(F)ccc2/C1=C\c1nc2ccccc2s1` [Compound 63]: more than 7.57 µM.

As for `CC1=C(CC(=O)N2CCN(CCCN(C)C)CC2)c2cc(F)ccc2/C1=C\c1nc2ccccc2s1` [Compound 62], the EC50 in series [1] was more than 7.57 µM. Moreover, the LipE in series [5] is on record as more than 3. For `CC1=C(CC(=O)NCCN2CCCC2)c2cc(F)ccc2/C1=C\c1nc2ccccc2s1` [Compound 61], the EC50 in series [1] was more than 7.57 µM. Also, the LipE in series [5] is listed as more than 3. `CSc1ccc(/C=C2/C(C)=C(CC(=O)N3CCN(CCCN(C)C)CC3)c3cc(F)ccc32)cc1` [Compound 44] came in with an EC50 in series [1] of more than 7.57 µM. Still for that read-out and setting: for `CSc1ccc(/C=C2/C(C)=C(CC(=O)N3CCC[C@H]3CN3CCCC3)c3cc(F)ccc32)cc1` [Compound 43] the value was more than 7.57 µM; for `CSc1ccc(/C=C2/C(C)=C(CC(=O)N3CCN(c4ccncc4)CC3)c3cc(F)ccc32)cc1` [Compound 46], more than 7.57 µM; for `CSc1ccc(/C=C2/C(C)=C(CC(=O)N3CCN(CCN(C)C)CC3)c3cc(F)ccc32)cc1` [Compound 45], more than 7.57 µM.

`CSc1ccc(/C=C2/C(C)=C(CC(=O)NCCCN(C)C)c3cc(F)ccc32)cc1` [Compound 2]: in series [2], the “reduction of activity compared to lead compound 1, HT29” value came out at 4 fold. Further, in series [3], the “reduction of activity compared to lead compound 1, PC3” value worked out at 2 fold. In series [4], the “reduction of activity compared to lead compound 1, MDA-MB-231” value is on record as 2 fold. `CSc1ccc(/C=C2/C(C)=C(CC(=O)NCCC3CCCN3C)c3cc(F)ccc32)cc1` (centres unmarked) [Compound 41] registered a LipE in series [5] of more than 3.

Turning to `CSc1ccc(/C=C2/C(C)=C(CC(=O)NCCN(C)C)c3cc(F)ccc32)cc1` [Compound 1, sulindac sulfide amide], the “in vivo antitumor activity” value in series [6] is on record as “comparable to sulindac”. Further, the LipE in series [5] is on record as 1.78. Compound `CC1=C(CC(=O)NCc2ccccc2)c2cc(F)ccc2/C1=C\c1ccc([S+](C)[O-])cc1` (centres unmarked) [Compound 79] gave an EC50 in series [1] of more than 7.57 µM.

In turn, `CC1=C(CC(=O)NCCCN(C)C)c2cc(F)ccc2/C1=C\c1nc2ccccc2s1` [Compound 33] displayed an EC50 in series [1] of more than 7.57 µM.
